According to publication PMC3319430 (Journal of Medicinal Chemistry, 2009):

What was measured:
[1] = cited from earlier work
[2] = cited from earlier work; remark: listed apart in the source
[3] = biological target: CFTR chloride conductance (Homo sapiens, UniProt P13569); experiment: Apical membrane chloride current; format: cell-based
[4] = test system: calcium-activated chloride channels; experiment: UTP-induced chloride current in cystic fibrosis; format: cell-based, human; conditions: 10 or 20 µM
Outline: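 Short-circuit current in cystic fibrosis human bronchial epithelial cells on inserts in Ussing chambers. Krebs-bicarbonate solution on both sides, gassed with 5% CO2 in air, 37 °C. ENaC was blocked with 10 µM amiloride. Calcium-activated chloride channels were stimulated with 100 µM UTP, and test compound was added.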

human wild-type CFTR = human wild-type CFTR (Homo sapiens, UniProt P13569); experiment: Whole-cell patch-clamp in CFTR-expressing FRT cells; format: cell-based; conditions: 500 nM; ±100 mV
Sequence of human wild-type CFTR (P13569 whole entry): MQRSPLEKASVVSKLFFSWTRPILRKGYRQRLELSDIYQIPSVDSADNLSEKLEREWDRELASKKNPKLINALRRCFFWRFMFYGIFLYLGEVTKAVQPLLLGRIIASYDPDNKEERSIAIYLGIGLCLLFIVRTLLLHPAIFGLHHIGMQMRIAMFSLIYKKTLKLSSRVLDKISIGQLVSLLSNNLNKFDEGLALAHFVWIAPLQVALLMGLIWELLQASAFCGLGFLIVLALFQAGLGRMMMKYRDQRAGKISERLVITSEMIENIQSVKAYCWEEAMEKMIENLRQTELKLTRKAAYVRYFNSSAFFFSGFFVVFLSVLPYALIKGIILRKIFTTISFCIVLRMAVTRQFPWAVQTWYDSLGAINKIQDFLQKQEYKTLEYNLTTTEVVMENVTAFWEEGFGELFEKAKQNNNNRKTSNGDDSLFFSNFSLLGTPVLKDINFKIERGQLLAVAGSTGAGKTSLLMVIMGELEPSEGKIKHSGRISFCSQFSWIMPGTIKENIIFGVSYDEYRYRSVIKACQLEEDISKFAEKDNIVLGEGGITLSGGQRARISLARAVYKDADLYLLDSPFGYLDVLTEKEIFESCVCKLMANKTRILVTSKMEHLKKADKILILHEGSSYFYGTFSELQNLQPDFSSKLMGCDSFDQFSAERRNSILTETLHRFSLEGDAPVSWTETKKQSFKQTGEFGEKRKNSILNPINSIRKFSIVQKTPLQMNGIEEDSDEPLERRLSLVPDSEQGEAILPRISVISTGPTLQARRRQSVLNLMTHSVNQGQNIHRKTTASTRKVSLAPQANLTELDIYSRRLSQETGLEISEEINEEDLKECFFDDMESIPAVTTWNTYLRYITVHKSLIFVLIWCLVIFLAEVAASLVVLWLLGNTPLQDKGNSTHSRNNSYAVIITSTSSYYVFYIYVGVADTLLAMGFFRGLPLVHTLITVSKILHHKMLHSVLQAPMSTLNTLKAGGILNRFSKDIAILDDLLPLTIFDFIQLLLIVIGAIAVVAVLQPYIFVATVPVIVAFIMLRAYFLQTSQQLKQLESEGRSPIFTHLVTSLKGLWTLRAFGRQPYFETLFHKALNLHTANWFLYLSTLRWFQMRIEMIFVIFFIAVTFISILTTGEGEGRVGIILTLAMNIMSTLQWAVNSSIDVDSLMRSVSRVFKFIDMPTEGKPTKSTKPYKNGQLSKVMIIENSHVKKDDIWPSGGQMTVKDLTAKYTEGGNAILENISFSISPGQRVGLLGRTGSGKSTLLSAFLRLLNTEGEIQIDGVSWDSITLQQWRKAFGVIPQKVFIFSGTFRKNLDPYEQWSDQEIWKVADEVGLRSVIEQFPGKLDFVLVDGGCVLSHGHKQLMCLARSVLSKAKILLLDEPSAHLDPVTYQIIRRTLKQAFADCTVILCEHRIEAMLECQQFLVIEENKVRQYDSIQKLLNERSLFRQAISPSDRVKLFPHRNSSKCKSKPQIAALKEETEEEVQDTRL

CFTR [5] = biological target: T1, CFTR (Homo sapiens, UniProt P13569); experiment: Cell-attached single-channel patch-clamp recordings of CFTR; format: cell-based; conditions: 1 µM
T1 sequence (P13569 whole entry): as above

[6] = test system: renal cysts in E13.5 embryonic kidneys; experiment: Embryonic kidney organ culture model of polycystic kidney disease; parameters: species or system mouse
Outline: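 Metanephroi from E13.5 mouse embryos, on porous inserts in DMEM/Ham's F-12 with glutamine, HEPES, insulin, transferrin, selenium, prostaglandin E, T3 and antibiotics, 37 °C humidified CO2. Medium with 100 µM 8-Br-cAMP ± test compound replaced every 12 h. For preformed cysts, compound was added at day 3 of 8-Br-cAMP. Transmitted-light images were taken, and % cyst area = total cyst area/total kidney area; 6–8 kidneys.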

CFTR [7] = biological target: T1, CFTR; experiment: Fluorescence platereader assay of CFTR-mediated iodide influx; format: cell-based; conditions: result in words
Outline: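 FRT cells co-expressing human wild-type CFTR and YFP-H148Q halide sensor, assayed 48 h after plating at confluence. After PBS washes, cells were activated with 5 µM forskolin, 100 µM IBMX and 25 µM apigenin. Test compound was added 5 min later, 25 µM final, for 15 min. Fluorescence was read 2 s baseline, then 10 s after iodide-for-chloride PBS addition. Initial influx rate was fitted by nonlinear regression.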

Sequence of CFTR chloride conductance (P13569 whole entry): as above

## O=C(O)c1ccc(/C=C2\SC(=S)N(c3cccc(C(F)(F)F)c3)C2=O)cc1 [CFTRinh-172]
[1]
  Aqueous solubility: low aqueous solubility
[2]
  Toxicity: low toxicity

## Cc1ccc(C2Nc3ccccc3-n3c(-c4ccccc4)c4c(=O)n(C)c(=O)n(C)c4c32)o1 (stereo not shown) [PPQ-102, 7,9-Dimethyl-11-phenyl-6-(5-methylfuran-2-yl)-5,6-dihydropyrimido[4′,5′-3,4]pyrrolo[1,2-a]quinoxaline-8,10-(7H,9H)-dione]
[3]; 30 min incubation with 2 µM followed by 10 min washout
  Reversibility of inhibition: complete restoration of CFTR chloride current
[3]; apigenin (100 µM) or IBMX (100 µM)
  Potency with apigenin or IBMX as agonists compared to CPT-cAMP: mildly reduced
[4]
  Inhibition of UTP-induced chloride currents: little inhibition
Human wild-type CFTR
  CFTR current-voltage relationship after addition: remained linear
CFTR [5]
  Mean channel closed time: greatly increased
  Mean channel open time: did not significantly change
CFTR [5]; +80 mV
  Unitary conductance: did not change
CFTR [5]; forskolin 10 µM and IBMX 100 µM, control 0.50 ± 0.04
  Channel open probability (Po): 0.14 ± 0.03
[6]; 0.5 µM, 100 µM 8-Br-cAMP, 4 days in culture
  Inhibition of cyst formation (percentage area occupied by cysts): > 60%
[6]; 2.5 µM removed after 3 days, 8-Br-cAMP continued
  Reversibility of cyst inhibition: reversible
[6]; 5 µM added at day 3 of 8-Br-cAMP, over 1 and 2 days
  Size of preformed cysts: remarkable reduction in cyst size
[6]; 2.5 and 5 µM, 100 µM 8-Br-cAMP, 4 days
  Cysts at 2.5 and 5 µM: near complete absence of cysts
[6]; in culture medium
  Kidney growth: did not affect kidney growth

## Cc1ccc(C(=O)Nc2ccccc2-n2cc3c(c2-c2ccccc2)c(=O)n(C)c(=O)n3C)o1 [PPQ-102b, N-(2-(1,3-Dimethyl-2,4-dioxo-5-phenyl-3,4-dihydro-1H-pyrrolo[3,4-d]pyrimidin-6(2H)-yl)phenyl)-5-methylfuran-2-carboxamide]
CFTR [7]
  CFTR inhibition activity: abolished CFTR inhibition activity
